Marks after values point to notes of the source that are not given here.
Legend:
[1] = system: Japanese patients with T2DM; experiment: Urinary glucose excretion; format: in vivo, human
Method in brief: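 Dosing was once daily, 0.5–5 mg or placebo, before a standardized ~600 kcal breakfast. Read-outs were 24-h cumulative UGE, total UGE and per-interval UGE rate, plus change from Day −1. LS mean difference vs placebo with 95% CI.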

[2] = system: Japanese patients with T2DM; experiment: Urine volume, water intake and body weight, 7-day once-daily dosing; format: in vivo, human
SGLT2 = details: read-out: 50% inhibitory concentration (IC50); cited from earlier work
healthy Japanese males = details: healthy subjects on luseogliflozin; cited from earlier work

## CCOc1ccc(Cc2cc([C@@H]3S[C@H](CO)[C@@H](O)[C@H](O)[C@H]3O)c(OC)cc2C)cc1 [Luseogliflozin, (1S)-1,5-anhydro-1-[5-(4-ethoxybenzyl)-2-methoxy-4-methylphenyl]-1-thio-D-glucitol]
[1]; 2.5 mg OD, Day 7, listed as luseogliflozin
  UGE0–24h LS mean difference vs placebo (95% CI): 89.4 g
[1]; 5 mg OD
  energy loss equivalent to the increase in UGE: approximately 400 kcal
  increase in UGE: about 100 g glucose/day
[1]; 5 mg OD, Day 1
  UGE0–24h: 116 ± 29.0 g
  UGE0–24h LS mean difference vs placebo (95% CI): 101 (87.6, 114)* g
[1]; 5 mg OD, Day 7
  Least-squares mean difference in 24-h UGE vs placebo: 101 g/day
  UGE0–24h: 120 ± 33.1 g
  UGE0–24h LS mean difference vs placebo (95% CI): 101 (80.7, 122)* g
[1]; 5 mg OD, Day 7, listed as luseogliflozin
  UGE0–24h LS mean difference vs placebo (95% CI): 101 g
[1]; each dose group
  time for UGE to return toward the baseline value after treatment discontinuation: 1 to 3 days
[2]; 0.5 mg OD, Day 1
  Body weight (24 h after dose): 67.49 ± 14.32 kg
  Body weight (24 h after dose) LS mean difference vs placebo (95% CI): −0.19 (−0.58, 0.20) kg
  Urine volume: 3148.1 ± 718.5 mL/day
  Urine volume LS mean difference vs placebo (95% CI): 456.1 (−212.4, 1124.7) mL/day
  Water intake: 2694.4 ± 936.4 mL/day
  Water intake LS mean difference vs placebo (95% CI): 131.8 (−455.8, 719.3) mL/day
[2]; 0.5 mg OD, Day 7
  Body weight (24 h after dose): 66.76 ± 14.29 kg
  Body weight (24 h after dose) LS mean difference vs placebo (95% CI): −0.45 (−1.14, 0.24) kg
  Urine volume: 3053.3 ± 1067.7 mL/day
  Urine volume LS mean difference vs placebo (95% CI): 303.5 (−208.4, 815.3) mL/day
  Water intake: 2686.4 ± 929.1 mL/day
  Water intake LS mean difference vs placebo (95% CI): 175.8 (−407.1, 758.7) mL/day
[2]; 1 mg OD, Day 1
  Body weight (24 h after dose): 71.71 ± 18.26 kg
  Body weight (24 h after dose) LS mean difference vs placebo (95% CI): −0.31 (−0.68, 0.07) kg
  Urine volume: 3284.5 ± 653.4 mL/day
  Urine volume LS mean difference vs placebo (95% CI): 723.8 (76.7, 1370.9)* mL/day
  Water intake: 3023.8 ± 883.4 mL/day
  Water intake LS mean difference vs placebo (95% CI): 513.6 (−54.5, 1081.7) mL/day
[2]; 1 mg OD, Day 7
  Body weight (24 h after dose): 71.01 ± 18.10 kg
  Body weight (24 h after dose) LS mean difference vs placebo (95% CI): −0.51 (−1.17, 0.14) kg
  Urine volume: 2421.0 ± 795.6 mL/day
  Urine volume LS mean difference vs placebo (95% CI): −174.9 (−670.3, 320.5) mL/day
  Water intake: 2400.4 ± 583.5 mL/day
  Water intake LS mean difference vs placebo (95% CI): −64.4 (−628, 499.2) mL/day
[2]; 2.5 mg OD, Day 1
  Body weight (24 h after dose): 67.43 ± 7.73 kg
  Body weight (24 h after dose) LS mean difference vs placebo (95% CI): −0.53 (−0.91, −0.15)* kg
  Urine volume: 3511.4 ± 522.9 mL/day
  Urine volume LS mean difference vs placebo (95% CI): 643.8 (−3.8, 1291.3) mL/day
  Water intake: 2964.0 ± 940.1 mL/day
  Water intake LS mean difference vs placebo (95% CI): −161.3 (−733.9, 411.4) mL/day
[2]; 2.5 mg OD, Day 7
  Body weight (24 h after dose): 66.70 ± 7.84 kg
  Body weight (24 h after dose) LS mean difference vs placebo (95% CI): −0.79 (−1.46, −0.12)* kg
  Urine volume: 3048.5 ± 868.2 mL/day
  Urine volume LS mean difference vs placebo (95% CI): 92.9 (−402.9, 588.6) mL/day
  Water intake: 3049.1 ± 856.6 mL/day
  Water intake LS mean difference vs placebo (95% CI): 46.5 (−521.6, 614.6) mL/day
[2]; 5 mg OD, Day 1
  Body weight (24 h after dose): 70.96 ± 9.34 kg
  Body weight (24 h after dose) LS mean difference vs placebo (95% CI): −0.74 (−1.11, −0.36)* kg
  Urine volume: 3939.8 ± 1386.0 mL/day
  Urine volume LS mean difference vs placebo (95% CI): 888.4 (235, 1541.8)* mL/day
  Water intake: 3256.8 ± 1581.7 mL/day
  Water intake LS mean difference vs placebo (95% CI): 17.3 (−558.5, 593.1) mL/day
[2]; 5 mg OD, Day 7
  Body weight (24 h after dose): 70.24 ± 9.09 kg
  Body weight (24 h after dose) LS mean difference vs placebo (95% CI): −0.97 (−1.62, −0.31)* kg
  Urine volume: 3471.4 ± 1204.5 mL/day
  Urine volume LS mean difference vs placebo (95% CI): 300.4 (−199.9, 800.6) mL/day
  Water intake: 3141.0 ± 1387.3 mL/day
  Water intake LS mean difference vs placebo (95% CI): 38.5 (−532.7, 609.8) mL/day
SGLT2
  IC50: 2.26 nM
Healthy Japanese males
  mean UGE: 58.0 g/day
